What was measured:
Type in all cases: cell-based
[1] = test system: HIV-1 NNRTI-resistant mutant L100I; assay: Single-round infectivity assay, L100I; settings: Human immunodeficiency virus 1, read-out: EC50 L100I
Procedure, shortened: (§1)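 Single-round infection with the HIV-1-based vector pNLNgoMIVR-ΔENV.LUC (Env-deleted, luciferase-carrying) bearing the indicated RT mutation(s), used to derive EC50. The mutant vectors are previously described constructs.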

[2] = test system: HIV-1 NNRTI-resistant mutant K103N/Y181C; assay: Single-round infectivity assay, K103N/Y181C; settings: Human immunodeficiency virus 1, read-out: EC50 K103N/Y181C
Procedure, shortened: as §1

[3] = test system: HIV-1 DOR-resistant mutant L234I; assay: Single-round infectivity assay, L234I; settings: read-out: EC50 L234I; single-round infection, n = 3
Procedure, shortened: as §1

[4] = test system: HIV-1 NNRTI-resistant mutant V106A/G190A/F227L; assay: Single-round infectivity assay, V106A/G190A/F227L; settings: Human immunodeficiency virus 1, read-out: EC50 V106A/G190A/F227L
Procedure, shortened: as §1

WT HIV-1 = assay: Single-round infectivity assay, WT RT vector; settings: for EC50: Human immunodeficiency virus 1, read-out: EC50 WT; for TI (therapeutic index): calculated from CC50 and WT EC50
Procedure, shortened: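 Single-round infection with an HIV-1-based vector (pNLNgoMIVR-ΔENV.LUC, Env-deleted, luciferase-carrying) with wild-type RT, used to derive EC50. Therapeutic index is calculated from CC50 (ATP-dependent luminescence assay) and wild-type EC50. Three independent experiments (n = 3), with standard deviations.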

[5] = test system: HIV-1 NNRTI-resistant mutant Y188L; assay: Single-round infectivity assay, Y188L; settings: Human immunodeficiency virus 1, read-out: EC50 Y188L
Procedure, shortened: as §1

[6] = test system: HIV-1 NNRTI-resistant mutant M230L; assay: Single-round infectivity assay, M230L; settings: Human immunodeficiency virus 1, read-out: EC50 M230L
Procedure, shortened: as §1

[7] = test system: HIV-1 RT-resistant mutant K101E; assay: Single-round infectivity assay, K101E; settings: Human immunodeficiency virus 1, read-out: EC50 K101E
Procedure, shortened: as §1

[8] = test system: HIV-1 DOR-resistant mutant V106A/F227L/L234I; assay: Single-round infectivity assay, V106A/F227L/L234I; settings: read-out: EC50 V106A/F227L/L234I; single-round infection, n = 3
Procedure, shortened: as §1

[9] = test system: HIV-1 NNRTI-resistant mutant E138K; assay: Single-round infectivity assay, E138K; settings: Human immunodeficiency virus 1, read-out: EC50 E138K
Procedure, shortened: as §1

[10] = test system: HIV-1 RT-resistant mutant K101E/M184I; assay: Single-round infectivity assay, K101E/M184I; settings: read-out: EC50 K101E/M184I; single-round infection, n = 3
Procedure, shortened: as §1

[11] = test system: HIV-1 NNRTI-resistant mutant G190S; assay: Single-round infectivity assay, G190S; settings: read-out: EC50 G190S; single-round infection, n = 3
Procedure, shortened: as §1

[12] = test system: HIV-1 NNRTI-resistant mutant P236L; assay: Single-round infectivity assay, P236L; settings: read-out: EC50 P236L; single-round infection, n = 3
Procedure, shortened: as §1

[13] = test system: HIV-1 RT-resistant mutant K101E/M184V; assay: Single-round infectivity assay, K101E/M184V; settings: read-out: EC50 K101E/M184V; single-round infection, n = 3
Procedure, shortened: as §1

[14] = test system: HIV-1 RT-resistant mutant D67E; assay: Single-round infectivity assay, D67E; settings: read-out: EC50 D67E; single-round infection, n = 3
Procedure, shortened: as §1

[15] = test system: HIV-1 NNRTI-resistant mutant H221Y; assay: Single-round infectivity assay, H221Y; settings: Human immunodeficiency virus 1, read-out: EC50 H221Y
Procedure, shortened: as §1

[16] = test system: HIV-1 NNRTI-resistant mutant K103N; assay: Single-round infectivity assay, K103N; settings: Human immunodeficiency virus 1, read-out: EC50 K103N
Procedure, shortened: as §1

[17] = Cellular cytotoxicity, ATP-dependent luminescence assay
Procedure, shortened: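 Cytotoxicity measured by ATP-dependent luminescence, with CC50 derived. Values are from three independent experiments (n = 3), and standard deviations are reported.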

[18] = test system: HIV-1 NNRTI-resistant mutant K103N/P225H; assay: Single-round infectivity assay, K103N/P225H; settings: Human immunodeficiency virus 1, read-out: EC50 K103N/P225H
Procedure, shortened: as §1

[19] = test system: HIV-1 NNRTI-resistant mutant L100I/K103N; assay: Single-round infectivity assay, L100I/K103N; settings: Human immunodeficiency virus 1, read-out: EC50 L100I/K103N
Procedure, shortened: as §1

[20] = test system: HIV-1 NNRTI-resistant mutant Y181C; assay: Single-round infectivity assay, Y181C; settings: Human immunodeficiency virus 1, read-out: EC50 Y181C
Procedure, shortened: as §1

[21] = test system: HIV-1 NNRTI-resistant mutant G190A; assay: Single-round infectivity assay, G190A; settings: read-out: EC50 G190A; single-round infection, n = 3
Procedure, shortened: as §1

[22] = test system: HIV-1 DOR-resistant mutant V106A/L234I; assay: Single-round infectivity assay, V106A/L234I; settings: read-out: EC50 V106A/L234I; single-round infection, n = 3
Procedure, shortened: as §1

[23] = test system: HIV-1 DOR-resistant mutant V106A/F227L; assay: Single-round infectivity assay, V106A/F227L; settings: read-out: EC50 V106A/F227L; single-round infection, n = 3
Procedure, shortened: as §1

[24] = test system: HIV-1 NNRTI-resistant mutant K101P; assay: Single-round infectivity assay, K101P; settings: read-out: EC50 K101P; single-round infection, n = 3
Procedure, shortened: as §1

SMILES | EC50 [1] | EC50 [2] | EC50 [4] | EC50 (WT HIV-1) | TI (therapeutic index) (WT HIV-1) | EC50 [5] | EC50 [6] | EC50 [7] | EC50 [8] | EC50 [9] | EC50 [15] | EC50 [16] | CC50 [17] | EC50 [18] | EC50 [19] | EC50 [20] | other results
Cc1cc(/C=C/C#N)cc(C)c1-n1cnc2cnc(Nc3ccc(/C=C/C#N)cc3)nc21 [Compound 13, (E)‐3‐(4‐((9‐(4‐((E)‐2‐cyanovinyl)‐2,6‐dimethylphenyl)‐9H‐purin‐2‐yl)amino)phenyl)acrylonitrile] | 0.0286 ± 0.0076 µM | 0.323 ± 0.0567 µM | 0.0047 ± 0.0009 µM | 0.0014 ± 0.0002 µM | >25,000 | 0.208 ± 0.012 µM | 0.06 ± 0.0009 µM | 0.0097 ± 0.0012 µM | 0.0054 ± 0.0011 µM | 0.0291 ± 0.0019 µM | 0.0026 ± 0.0007 µM | 0.0093 ± 0.0007 µM | > 250 µM | 0.0291 ± 0.0016 µM | 0.252 ± 0.0219 µM | 0.0924 ± 0.01 µM | EC50 [3]: 0.0018 ± 0.0004 µM; EC50 [10]: 0.007 ± 0.0006 µM; EC50 [11]: 0.0012 ± 0.0003 µM; EC50 [12]: 0.0011 ± 5e-05 µM; EC50 [13]: 0.0039 ± 0.0006 µM; EC50 [14]: 0.0095 ± 0.0018 µM
O=C1Nc2ccc(Cl)cc2[C@@](C#CC2CC2)(C(F)(F)F)O1 [EFV, efavirenz, reference compound] | 0.0054 ± 0.0009 µM | 0.036 ± 0.0084 µM | 0.185 ± 0.0198 µM | 0.0009 ± 0.0001 µM | >25,000 | 0.0768 ± 0.0065 µM | 0.0143 ± 0.002 µM | 0.011 ± 0.0012 µM |  | 0.0025 ± 0.0004 µM | 0.0022 ± 0.0004 µM | 0.0358 ± 0.0091 µM | 36.4 ± 1.6 µM | 0.0504 ± 0.0031 µM | 0.488 ± 0.05 µM | 0.0016 ± 0.0001 µM | 
Cc1cc(/C=C/C#N)cc(C)c1Nc1nc(Nc2ccc3cc(C#N)ccc3c2)ncc1N [Compound 7, (E)‐6‐((5‐amino‐4‐((4‐(2‐cyanovinyl)‐2,6‐dimethylphenyl)amino)pyrimidin‐2‐yl)amino)‐2‐naphthonitrile] | 0.0045 ± 0.0004 µM | 0.156 ± 0.0127 µM | 0.0052 ± 0.001 µM | 0.0023 ± 0.0003 µM | 10,000 | 0.152 ± 0.0213 µM | 0.0214 ± 0.0042 µM | 0.0099 ± 0.002 µM | 0.0035 ± 0.0002 µM | 0.0276 ± 0.0024 µM | 0.0028 ± 0.0002 µM | 0.004 ± 0.0008 µM | 23 ± 2.3 µM | 0.0253 ± 0.003 µM | 0.265 ± 0.0059 µM | 0.0156 ± 0.002 µM | EC50 [10]: 0.0094 ± 0.0004 µM; EC50 [21]: 0.0014 ± 0.0001 µM; EC50 [12]: 0.0012 ± 0.0003 µM; EC50 [13]: 0.003 ± 0.0003 µM; EC50 [14]: 0.0097 ± 0.0012 µM
Cn1c(Cn2ccc(C(F)(F)F)c(Oc3cc(Cl)cc(C#N)c3)c2=O)n[nH]c1=O [DOR, doravirine, reference compound] | 0.0011 ± 0.0002 µM | 0.0113 ± 0.0059 µM | > 0.1 µM |  | >25,000 | > 0.1 µM | 0.0511 ± 0.0065 µM | 0.0004 ± 4e-05 µM |  | 0.0139 ± 0.0024 µM | 0.0046 ± 0.0018 µM | 0.0045 ± 0.0028 µM |  | 0.0253 ± 0.0045 µM | 0.002 ± 0.0008 µM | 0.002 ± 0.0002 µM | 
Cc1cc(/C=C/C#N)cc(C)c1-n1cnc2cnc(Nc3ccc4cc(/C=C/C#N)ccc4c3)nc21 [Compound 11, (E)‐3‐(6‐((9‐(4‐((E)‐2‐cyanovinyl)‐2,6‐dimethylphenyl)‐9H‐purin‐2‐yl)amino)naphthalen‐2‐yl)acrylonitrile] | 0.078 ± 0.0117 µM | > 5 µM |  | 0.0102 ± 0.0019 µM | 1,676 | > 5 µM |  |  |  | > 5 µM | 0.0171 ± 0.0021 µM | 0.232 ± 0.0223 µM | 17.1 ± 0.8 µM |  |  | > 5 µM | 
Cc1cc(/C=C/C#N)cc(C)c1Nc1nc(Nc2ccc(/C=C/C#N)cc2)ncc1N [Compound 12, (E)‐3‐(4‐((5‐amino‐2‐((4‐((E)‐2‐cyanovinyl)phenyl)amino)pyrimidin‐4‐yl)amino)‐3,5‐dimethylphenyl)acrylonitrile] | 0.0018 ± 0.0002 µM | 0.0224 ± 0.0011 µM | 0.0025 ± 0.0005 µM | 0.0012 ± 0.0002 µM | >25,000 | 0.044 ± 0.0026 µM | 0.0169 ± 0.0012 µM | 0.0034 ± 0.0001 µM | 0.0013 ± 0.0001 µM | 0.0065 ± 0.0009 µM | 0.0016 ± 0.0001 µM | 0.0016 ± 0.0002 µM | 32.2 ± 1.5 µM | 0.0016 ± 0.0002 µM | 0.0161 ± 0.0002 µM | 0.0053 ± 0.0008 µM | EC50 [22]: 0.0014 ± 0.0005 µM; EC50 [23]: 0.002 ± 0.0001 µM; EC50 [24]: 0.126 ± 0.0294 µM
Cc1cc(/C=C/C#N)cc(C)c1Nc1ncc2ncn(-c3c(C)cc(/C=C/C#N)cc3C)c2n1 [Compound 9, (E)‐3‐(4‐((9‐(4‐((E)‐2‐cyanovinyl)‐2,6‐dimethylphenyl)‐9H‐purin‐2‐yl)amino)‐3,5‐dimethylphenyl)acrylonitrile] | 0.156 ± 0.0306 µM | > 5 µM |  | 0.0104 ± 0.0006 µM | 18,423 | > 5 µM |  |  |  | 0.15 ± 0.0069 µM | 0.0194 ± 0.0022 µM | 0.048 ± 0.0042 µM | 192 ± 11 µM |  |  | > 5 µM | 
Cc1cc(/C=C/C#N)cc(C)c1Nc1ccnc(Nc2ccc(C#N)cc2)n1 [RPV, rilpivirine, reference compound] | 0.0001 ± 3e-05 µM | 0.0035 ± 0.0003 µM | 0.0005 ± 2e-05 µM |  | >25,000 | 0.0023 ± 0.0002 µM | 0.0017 µM | 0.0026 ± 0.0016 µM |  | 0.001 ± 0.0001 µM | 0.0013 ± 0.0001 µM | 0.001 ± 0.0002 µM |  | 0.0006 ± 0.0002 µM | 0.0023 ± 0.0002 µM | 0.0014 ± 0.0004 µM | EC50 [23]: 0.0008 ± 0.0001 µM
Cc1cc(/C=C/C#N)cc(C)c1Nc1ncc(N)c(Nc2c(C)cc(/C=C/C#N)cc2C)n1 [Compound 6, (2E,2′E)‐3,3′‐(((5‐aminopyrimidine‐2,4‐diyl)bis(azanediyl))bis(3,5‐dimethyl‐4,1‐phenylene))diacrylonitrile] | 3.64 µM | > 5 µM |  | 0.0272 ± 0.0033 µM | 1,651 | > 5 µM |  |  |  | 1.07 ± 0.06 µM | 0.0792 ± 0.0064 µM | 0.0755 ± 0.0056 µM | 44.9 ± 0.6 µM |  |  | 2.76 ± 0.58 µM | 
Cc1cc(/C=C/C#N)cc(C)c1Nc1nc(Nc2ccc3cc(/C=C/C#N)ccc3c2)ncc1N [Compound 8, (E)‐3‐(4‐((5‐amino‐2‐((6‐((E)‐2‐cyanovinyl)naphthalen‐2‐yl)amino)pyrimidin‐4‐yl)amino)‐3,5‐dimethylphenyl)acrylonitrile] | 0.241 ± 0.0354 µM | 1.99 µM |  | 0.0068 ± 0.0006 µM | 1,588 | 3.07 µM |  |  |  | 0.534 ± 0.0271 µM | 0.0187 ± 0.0025 µM | 0.121 ± 0.0097 µM | 10.8 ± 0.7 µM |  |  | 0.264 ± 0.0159 µM | 
